From ChEMBL document CHEMBL1135705, “Correlation of the antibacterial activities of cationic peptide antibiotics and cationic steroid antibiotics” (2002)
Values after ≈ are worked out from the molar mass of the structure shown.

Key:
Streptococcus pyogenes = assay: Antibacterial activity against Gram-positive bacteria-Streptococcus pyogenes (ATCC 19615); assay type: functional
[1] = Compound was evaluated for minimum hemolytic concentration; assay type: functional
Procedure, shortened: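 Hemolysis was tested up to 200 µg/mL. Higher concentrations could not be used because of limited solubility.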

Staphylococcus aureus = assay: Antibacterial activity against Gram-positive bacteria -S. aureus (ATCC 25923); assay type: functional
Salmonella typhimurium = assay: Antibacterial activity against Gram-negative bacteria -Salmonella Typhimurium (ATCC 14028); assay type: functional, Salmonella enterica subsp. enterica serovar Typhimurium; conditions: Salmonella enterica
Escherichia coli = assay: Antibacterial activity against Gram-negative bacteria- Escherichia coli (ATCC 25922); assay type: functional

Row | Structure (SMILES) | MIC (Streptococcus pyogenes) | MHC [1] | MIC (Staphylococcus aureus) | MIC (Salmonella typhimurium) | MIC (Escherichia coli)
1 | C[C@H](CCCO)[C@H]1CC[C@H]2[C@@H]3[C@H](OCCCN)CC4C[C@H](OCCCN)CC[C@]4(C)[C@H]3C[C@H](OCCCN)[C@]12C (stereo not given in full) | 4.2 µg/mL (≈ 7.42 µM) | 100 µg/mL | 2 µg/mL (≈ 3.53 µM) | 43 µg/mL (≈ 76 µM) | 36 µg/mL (≈ 63.6 µM)
2 | C[C@H](CCCNCCCNCCCN)[C@H]1CC[C@H]2[C@@H]3[C@H](OCCCN)CC4C[C@H](OCCCN)CC[C@]4(C)[C@H]3C[C@H](OCCCN)[C@]12C (stereo not given in full) | 1.6 µg/mL (≈ 2.36 µM) | > 200 µg/mL | 2 µg/mL (≈ 2.95 µM) | 12 µg/mL (≈ 17.7 µM) | 7.3 µg/mL (≈ 10.7 µM)
3 | C[C@H](CCCN(CCCN)CCCN)[C@H]1CC[C@H]2[C@@H]3[C@H](OCCCN)CC4C[C@H](OCCCN)CC[C@]4(C)[C@H]3C[C@H](OCCCN)[C@]12C (stereo not given in full) | 3 µg/mL (≈ 4.42 µM) | > 200 µg/mL | 4.6 µg/mL (≈ 6.77 µM) | 25 µg/mL (≈ 36.8 µM) | 6.6 µg/mL (≈ 9.72 µM)
